The test system of test [1] is Escherichia coli. The note with it: 200 uM.
Test [2] concerns Staphylococcus aureus. The test is described as follows: Bactericidal activity against methicillin-resistant Staphylococcus aureus USA300 TCH1516 at 50 ug/ml upto 9 hrs. In kind it is functional. Particulars: USA300_TCH1516. An outline of the steps: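 Culture inoculated at OD600 0.05 and grown until OD600 reaches 0.5–0.6, when additives are added; chloramphenicol and vancomycin serve as controls. OD600 is followed before and after addition for several hours. For S. aureus the assay uses fewer time points and a smaller volume.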

For test [3], the system named is Bacillus subtilis subsp. subtilis str. JH642. Kind of test: Bactericidal activity against Bacillus subtilis JH642 assessed as clearing of bacterial culture at 50 ug/ml upto 9 hrs. In kind it is functional. An outline of the steps: (§1)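 B. subtilis JH642 grown overnight in LB, diluted into 20 mL LB at OD600 0.05, grown at 37 °C. Compound added at OD600 0.5–0.6. OD600 followed before and after addition over several hours. Vancomycin served as bactericidal control and chloramphenicol as bacteriostatic control.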

Test [4] deals with Staphylococcus aureus. The test is described as follows: Antimicrobial activity against methicillin-resistant Staphylococcus aureus USA300 TCH1516 at 30 ug after 20 hrs by disk diffusion assay. Format: functional. Particulars: USA300_TCH1516. In general terms: Agar diffusion results depend on both activity and mobility in agar.
Test [5] relates to Bacillus subtilis subsp. subtilis str. JH642. Kind of test: Bactericidal activity against Bacillus subtilis JH642 assessed as bacterial cell lysis at 50 ug/ml upto 9 hrs. Format: functional. An outline of the steps: as §1
In test [6] the test system is Staphylococcus aureus. Kind of test: Antibacterial activity against Staphylococcus aureus ATCC 29213 by broth microdilution method. In kind it is functional. The method in brief:
(§2)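 Clinical resistant isolates and quality control strains (S. aureus ATCC 29213, E. coli ATCC 25922) are tested by EUCAST broth microdilution with a 10⁶ bacteria/mL inoculum, in triplicate, with or without a fixed adjuvant concentration. For MBC, the MIC dilution and at least two more concentrated dilutions are plated and CFU/mL counted.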
(In general: In broth dilution the organism is exposed to a series of concentrations in liquid medium.)

Test [7] relates to Staphylococcus aureus. Kind of test: Bactericidal activity against Staphylococcus aureus ATCC 29213 by broth microdilution method. In kind it is functional. The method in brief: as §2

SMILES strings stand for the structures. Values after ≈ are worked out from the molar mass of the structure shown. Active and inactive are the calls of the source.

`O=C(O)c1cn(C2CC2)c2cc(N3CCNCC3)c(F)cc2c1=O`: in test [1], the inhibition result is “Active”.

Take `CN[C@H](CC(C)C)C(=O)N[C@H]1C(=O)N[C@@H](CC(N)=O)C(=O)N[C@H]2C(=O)N[C@H]3C(=O)N[C@H](C(=O)N[C@H](C(=O)O)c4cc(O)cc(O)c4-c4cc3ccc4O)[C@H](O)c3ccc(c(Cl)c3)Oc3cc2cc(c3O[C@@H]2O[C@H](CO)[C@@H](O)[C@H](O)[C@H]2O[C@H]2C[C@](C)(N)[C@H](O)[C@H](C)O2)Oc2ccc(cc2Cl)[C@H]1O`: the outcome in test [2], in test [3], in test [4] and in test [5] was Active.

One may read the MIC as the smallest concentration in the dilution series that meets the test's criterion for growth inhibition. Read a high MIC as weaker potency. The term MBC denotes the lowest tested concentration that kills the bacteria rather than only halting them. In the case of `CC1(C)S[C@@H]2[C@H](NC(=O)Cc3ccccc3)C(=O)N2[C@H]1C(=O)O` [PENICILLIN G], the MIC in test [6] is 0.5 µg/mL (≈ 1.5 µM). The compound also registered an MBC in test [7] of 0.5 µg/mL (≈ 1.5 µM).

These data come from ChEMBL document CHEMBL3860044, “The Rational Design, Synthesis, and Antimicrobial Properties of Thiophene Derivatives That Inhibit Bacterial Histidine Kinases” (J Med Chem, 2016).
